Legend:
[1] = system: L1210; assay: Uptake of a initial concentration of 100 ug/mL of compound in medium by L1210 cells after 30 min expressed as drug concentration in cells; type: functional, cell-based; conditions: Mus musculus
Method in brief: (§1)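 Cultured L1210 leukemia cells were incubated with drug in medium for set times. Cells were then washed in phosphate buffered saline and lysed by sonication in distilled water. Drug in the lysate was measured by HPLC on a short C18 column with methanol-water (65:35), against a peak-height standard curve that was linear over the range. Experiments were run in duplicate.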

[2] = system: L1210; assay: Uptake of a initial concentration of 10 ug/mL of compound in medium by L1210 cells after 60 min expressed as drug concentration in cells; type: functional, cell-based; conditions: Mus musculus; method in brief: as §1
[3] = system: L1210; assay: Inhibition of L1210 leukemia cells, after exposure to compound for period of 1 hr; type: functional; conditions: Mus musculus, L1210, 1 h; read-out: ID50 (the source's name)
Method in brief: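 Soft-agar colony-forming assay using L1210 murine lymphocytic leukemia cells at 4×10^4/mL. Drug exposure was either 1 h or continuous, with continuous dosing done by adding drug to the final plating medium (RPMI 1640, 10% fetal bovine serum, 1% penicillin/streptomycin, 0.3% agar). Read-out is percent survival of colony-forming cells, as the mean of six values (three plates in each of two experiments). ID50 is given as molar concentration.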

[4] = system: L1210; assay: Uptake of a initial concentration of 10 ug/mL of compound in medium by L1210 cells after 10 min expressed as drug concentration in cells; type: functional, cell-based; conditions: Mus musculus; method in brief: as §1
[5] = system: L1210; assay: Uptake of a initial concentration of 100 ug/mL of compound in medium by L1210 cells after 60 min expressed as drug concentration in cells; type: functional, cell-based; conditions: Mus musculus; method in brief: as §1
[6] = system: L1210; assay: Uptake of a initial concentration of 100 ug/mL of compound in medium by L1210 cells after 10 min expressed as drug concentration in cells; type: functional, cell-based; conditions: Mus musculus; method in brief: as §1
[7] = system: L1210; assay: Uptake of a initial concentration of 10 ug/mL of compound in medium by L1210 cells after 30 min expressed as drug concentration in cells; type: functional, cell-based; conditions: Mus musculus; method in brief: as §1
[8] = system: L1210; assay: The compound was evaluated for survival of L1210 cells, when compound was exposed for a period of […] 1X (10e -7)M conc; type: functional, Mus musculus
Method in brief: (§2)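 In a soft-agar colony-forming assay, L1210 murine lymphocytic leukemia cells (4×10^4/mL) were exposed to drug continuously, with drug added to the final plating medium. That medium was RPMI 1640 with 10% fetal bovine serum, 1% penicillin-streptomycin and 0.3% agar. Read-out was percent survival of colony-forming cells, given as the mean of six values (three plates, two experiments).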

[9] = system: L1210; assay: The compound was evaluated for survival of L1210 cells, when compound was exposed for a period of 1 hr 5*(10e -5)M conc; type: functional, Mus musculus
Method in brief: (§3)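 L1210 murine lymphocytic leukemia cells at 4×10^4/mL were exposed to drug for 1 h and then cloned in soft agar. The plating medium was RPMI 1640 with 10% fetal bovine serum, 1% penicillin-streptomycin and 0.3% agar. Read-out was percent survival of colony-forming cells, taken as the mean of six values (three plates in each of two experiments).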

[10] = system: L1210; assay: The compound was evaluated for survival of L1210 cells, when compound was exposed for a period of […] 1X (10e -9)M conc; type: functional, Mus musculus; method in brief: as §2
[11] = system: L1210; assay: The compound was evaluated for survival of L1210 cells, when compound was exposed for a period of […] 5*(10e -8)M conc; type: functional, Mus musculus; method in brief: as §2
[12] = system: L1210; assay: The compound was evaluated for survival of L1210 cells, when compound was exposed for a period of 1 hr 1X (10e -5)M conc; type: functional, Mus musculus; method in brief: as §3
[13] = system: L1210; assay: The compound was evaluated for survival of L1210 cells, when compound was exposed for a period of 1 hr 1X (10e -7)Mconc; type: functional, Mus musculus; method in brief: as §3
[14] = system: L1210; assay: The compound was evaluated for survival of L1210 cells, when compound was exposed for a period of 1 hr 1X (10e -6)M conc; type: functional, Mus musculus; method in brief: as §3
[15] = system: L1210; assay: The compound was evaluated for survival of L1210 cells, when compound was exposed for a period of […] 1X (10e -8)Mconc; type: functional, Mus musculus; method in brief: as §2

| SMILES | Concentration [1] [µg/mL] | Concentration [2] [µg/mL] | IC50 [3] [µM] | Concentration [4] [µg/mL] | Concentration [5] [µg/mL] | Concentration [6] [µg/mL] | Concentration [7] [µg/mL] | Survival [8] [%] | Survival [9] [%] | Survival [10] [%] | Survival [11] [%] | Survival [12] [%] | Survival [13] [%] | Survival [14] [%] | Survival [15] [%] |
| --- | --- | --- | --- | --- | --- | --- | --- | --- | --- | --- | --- | --- | --- | --- | --- |
| CC1=C(N)C(=O)c2c(COC(N)=O)c3n(c2C1=O)CC(N)C3OP(=O)(O)OC[C@H]1O[C@@H](n2ccc(=O)[nH]c2=O)[C@H](O)[C@@H]1O (some centres undefined) | 20 | 2.5 | 13.3 | 8 | 1 | 20 | 1 |  |  |  |  |  |  |  |  |
| CC1=C(N)C(=O)c2c(COC(N)=O)c3n(c2C1=O)CC(N)C3OP(=O)(O)OC[C@H]1O[C@@H](n2cc(F)c(=O)[nH]c2=O)C[C@@H]1O (some centres undefined) |  |  | 14 |  |  |  |  |  |  |  |  |  |  |  |  |
| CO[C@@]12[C@H](COC(N)=O)C3=C(C(=O)C(C)=C(N)C3=O)N1C[C@@H]1N[C@@H]12.O=c1[nH]c(=O)n([C@H]2C[C@H](O)[C@@H](CO)O2)cc1F |  |  |  |  |  |  |  | 3 | 2 | 84 | 42 | 1 | 100 | 48 | 70 |
| CC1=C(N)C(=O)c2c(COC(N)=O)c3n(c2C1=O)CC(N)C3[18OH] (centres undefined) |  |  | 62 |  |  |  |  |  |  |  |  |  |  |  |  |
| O=c1[nH]c(=O)n([C@H]2C[C@H](O)[C@@H](CO)O2)cc1F [FLOXURIDINE] |  |  |  |  |  |  |  | 62 | 89 | 100 | 68 | 92 | 98 | 94 | 76 |
| CO[C@@]12[C@H](COC(N)=O)C3=C(C(=O)C(C)=C(N)C3=O)N1C[C@@H]1N[C@@H]12 [MITOMYCIN] |  |  | 3.1 |  |  |  |  | 7 | 2 | 98 | 73 | 1 | 89 | 52 | 100 |
